Source: ChEMBL document CHEMBL1124352, “Oral hypoglycemic agents. Discovery and structure-activity relationships of phenacylimidazolium halides” (1989)

Columns and labels:
Mus musculus [1] = assay: Percent blood glucose level in mice 2 hours after peroral administration of compound (100 mg/kg); type: functional
Summary of the method: (§1)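 Viable yellow obese diabetic mice, six per group, gavaged with 100 mg/kg in saline-2% Emulphor; six vehicle-gavaged controls. Tail blood taken before dosing and at 2 and 4 h. Glucose measured by glucose oxidase method on an autoanalyzer. Values expressed as percent of zero time, mean ±SE of six mice. Significance versus controls by Student's t test, p < 0.05.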

Mus musculus [2] = assay: Percent blood glucose level in mice 4 hours after peroral administration of compound (100 mg/kg); type: functional; summary of the method: as §1

## Cn1cc[n+](CC(=O)c2cccc(Cl)c2)c1.[Br-]
Mus musculus [1]
  Blood glucose: 107%
Mus musculus [2]
  Blood glucose: 112%

## CCCn1cc[n+](CC(=O)c2ccccc2)c1.[Cl-]
Mus musculus [1]
  Blood glucose: 79%
Mus musculus [2]
  Blood glucose: 79%

## Cc1ccc(C(=O)C[n+]2ccncc2)cc1.[Br-]
Mus musculus [1]
  Blood glucose: 122%
Mus musculus [2]
  Blood glucose: 112%

## COc1cccc(C(=O)C[n+]2ccn(C)c2SC(C)C)c1.[Br-]
Mus musculus [1]
  Blood glucose: 101%
Mus musculus [2]
  Blood glucose: 121%

## Cc1ccc(C(=O)C[n+]2ccn(C)c2)c(C)c1.[Br-]
Mus musculus [1]
  Blood glucose: 62%
Mus musculus [2]
  Blood glucose: 79%

## CC(C(=O)c1ccccc1)[n+]1ccn(C)c1.[Br-] (stereo not drawn)
Mus musculus [1]
  Blood glucose: 70%
Mus musculus [2]
  Blood glucose: 61%

## COc1cccc(C(=O)C[n+]2ccn(C)c2)c1OC.[Br-]
Mus musculus [1]
  Blood glucose: 83%
Mus musculus [2]
  Blood glucose: 88%

## Cc1cc[n+](CC(=O)c2ccccc2)cc1.[Br-]
Mus musculus [1]
  Blood glucose: 105%
Mus musculus [2]
  Blood glucose: 103%

## COc1ccc(OC)c(C(=O)C[n+]2ccn(C)c2)c1.[Br-]
Mus musculus [1]
  Blood glucose: 78%
Mus musculus [2]
  Blood glucose: 86%

## Cc1ccc(C(=O)C[n+]2csc3ccccc32)cc1.[Br-]
Mus musculus [1]
  Blood glucose: 106%
Mus musculus [2]
  Blood glucose: 108%

## COc1cccc(C(=O)Cn2ccn(C)c2=O)c1
Mus musculus [1]
  Blood glucose: 101%
Mus musculus [2]
  Blood glucose: 103%

## COc1cccc(C(=O)C[n+]2ccsc2)c1.[Br-]
Mus musculus [1]
  Blood glucose: 105%
Mus musculus [2]
  Blood glucose: 123%

## Cc1ccc(C(=O)C[n+]2cn(C)c(-c3ccccc3)c2-c2ccccc2)cc1.[Br-]
Mus musculus [1]
  Blood glucose: 102%
Mus musculus [2]
  Blood glucose: 105%

## COc1cccc(C(=O)Cn2ccnc2)c1
Mus musculus [1]
  Blood glucose: 110%
Mus musculus [2]
  Blood glucose: 121%

## CCc1ccc(C(=O)C[n+]2ccn(C)c2)cc1.[Br-]
Mus musculus [1]
  Blood glucose: 77%
Mus musculus [2]
  Blood glucose: 88%

## Cc1ccc(C(=O)C[n+]2cc3ccccc3cn2)cc1.[Br-]
Mus musculus [1]
  Blood glucose: 115%
Mus musculus [2]
  Blood glucose: 108%

## COc1cccc(C(O)C[n+]2ccn(C)c2)c1.[I-] (stereo not drawn)
Mus musculus [1]
  Blood glucose: 106%
Mus musculus [2]
  Blood glucose: 103%

## Cc1ccc(C(=O)C[n+]2ccn(C)c2)cc1.[Br-]
Mus musculus [1]
  Blood glucose: 57%
Mus musculus [2]
  Blood glucose: 53%

## CCOc1cccc(C(=O)C[n+]2ccn(C)c2)c1.[Br-]
Mus musculus [1]
  Blood glucose: 63%
Mus musculus [2]
  Blood glucose: 64%

## COc1cccc(C(=O)Cn2ccn(C)c2=S)c1
Mus musculus [1]
  Blood glucose: 99%
Mus musculus [2]
  Blood glucose: 80%

## COc1cccc(C(=O)C[N+]2=CN(C)CC2)c1.[Br-]
Mus musculus [1]
  Blood glucose: 81%
Mus musculus [2]
  Blood glucose: 97%

## Cc1ccccc1C(=O)C[n+]1ccn(C)c1.[Br-]
Mus musculus [1]
  Blood glucose: 80%
Mus musculus [2]
  Blood glucose: 87%

## CCCOc1cccc(C(=O)C[n+]2ccn(C)c2)c1.[Br-]
Mus musculus [1]
  Blood glucose: 63%
Mus musculus [2]
  Blood glucose: 72%

## Cn1cc[n+](CC(=O)c2ccc(Cl)c(Cl)c2)c1.[Br-]
Mus musculus [1]
  Blood glucose: 94%
Mus musculus [2]
  Blood glucose: 79%

## Cc1cc(C)c(C(=O)C[n+]2ccn(C)c2)c(C)c1.[Br-]
Mus musculus [1]
  Blood glucose: 94%
Mus musculus [2]
  Blood glucose: 97%

## COc1cc(OC)cc(C(=O)C[n+]2ccn(C)c2)c1.[Br-]
Mus musculus [1]
  Blood glucose: 83%
Mus musculus [2]
  Blood glucose: 69%

## C[n+]1ccn(CC(=O)c2ccccc2)c1.[Br-]
Mus musculus [1]
  Blood glucose: 74%
Mus musculus [2]
  Blood glucose: 71%

## Cc1n(C)cc[n+]1CC(=O)c1ccccc1.[Cl-]
Mus musculus [1]
  Blood glucose: 90%
Mus musculus [2]
  Blood glucose: 81%

## Cn1cc[n+](CC(=O)c2cccc3ccccc23)c1.[Br-]
Mus musculus [1]
  Blood glucose: 90%
Mus musculus [2]
  Blood glucose: 110%

## COc1cc(OC)cc(C(=O)C[n+]2ccoc2)c1.[Br-]
Mus musculus [1]
  Blood glucose: 95%
Mus musculus [2]
  Blood glucose: 97%

## Cc1ccc(C(=O)C[n+]2ccccn2)cc1.[Br-]
Mus musculus [1]
  Blood glucose: 105%
Mus musculus [2]
  Blood glucose: 111%

## CC(=O)Nc1cccc(C(=O)C[n+]2ccn(C)c2)c1.[Br-]
Mus musculus [1]
  Blood glucose: 100%
Mus musculus [2]
  Blood glucose: 109%

## Cn1cc[n+](CC(=O)c2ccc3ccccc3c2)c1.[Br-]
Mus musculus [1]
  Blood glucose: 89%
Mus musculus [2]
  Blood glucose: 99%

## COc1ccc(C(=O)C[n+]2ccn(C)c2)cc1.[Br-]
Mus musculus [1]
  Blood glucose: 70%
Mus musculus [2]
  Blood glucose: 77%

## Cn1cc[n+](CC(=O)c2ccc(O)c(O)c2)c1.[Cl-]
Mus musculus [1]
  Blood glucose: 108%
Mus musculus [2]
  Blood glucose: 107%

## Cc1ccc(C(=O)C[n+]2ccn(C)c2)cc1C.[Br-]
Mus musculus [1]
  Blood glucose: 83%
Mus musculus [2]
  Blood glucose: 95%

## Cn1cc[n+](CC(=O)c2ccc(C#N)cc2)c1.[Br-]
Mus musculus [1]
  Blood glucose: 105%
Mus musculus [2]
  Blood glucose: 106%

## Cc1ccc(C(=O)Cn2ccc[n+]2C)cc1.[Br-]
Mus musculus [1]
  Blood glucose: 83%
Mus musculus [2]
  Blood glucose: 82%

## Cn1cc[n+](C(C)(C)C(=O)c2ccccc2)c1.[Br-]
Mus musculus [1]
  Blood glucose: 104%
Mus musculus [2]
  Blood glucose: 113%

## Cn1cc[n+](CC(=O)c2ccccc2F)c1.[Br-]
Mus musculus [1]
  Blood glucose: 91%
Mus musculus [2]
  Blood glucose: 99%

## COc1cccc(C(=O)CC[n+]2ccn(C)c2)c1.[I-]
Mus musculus [1]
  Blood glucose: 91%
Mus musculus [2]
  Blood glucose: 94%

## COc1cccc(C(=O)C[n+]2ccn(C)c2)c1.[Br-]
Mus musculus [1]
  Blood glucose: 58%
Mus musculus [2]
  Blood glucose: 72%

## Cc1cccc(C(=O)C[n+]2ccn(C)c2)c1.[Br-]
Mus musculus [1]
  Blood glucose: 78%
Mus musculus [2]
  Blood glucose: 73%

## Cn1cc[n+](CC(=O)c2ccco2)c1.[Br-]
Mus musculus [1]
  Blood glucose: 72%
Mus musculus [2]
  Blood glucose: 92%

## COc1ccccc1C(=O)C[n+]1ccn(C)c1.[Br-]
Mus musculus [1]
  Blood glucose: 90%
Mus musculus [2]
  Blood glucose: 97%

## Cn1cc[n+](CC(=O)c2ccc(Cl)cc2)c1.[Br-]
Mus musculus [1]
  Blood glucose: 94%
Mus musculus [2]
  Blood glucose: 93%

## CC(=O)C[n+]1ccn(-c2ccccc2)c1.[Cl-]
Mus musculus [1]
  Blood glucose: 105%
Mus musculus [2]
  Blood glucose: 109%

## COC(=O)Cn1cc[n+](CC(=O)c2ccccc2)c1.[Br-]
Mus musculus [1]
  Blood glucose: 89%
Mus musculus [2]
  Blood glucose: 84%

## Cn1cc[n+](CC(=O)c2ccc(-c3ccccc3)cc2)c1.[Br-]
Mus musculus [1]
  Blood glucose: 103%
Mus musculus [2]
  Blood glucose: 103%

## CO/N=C(/C[n+]1ccn(C)c1)c1ccc(C)cc1.[I-]
Mus musculus [1]
  Blood glucose: 86%
Mus musculus [2]
  Blood glucose: 81%

## COc1cccc(C(=O)C[n+]2ccn(C(C)C)c2)c1.[Br-]
Mus musculus [1]
  Blood glucose: 79%
Mus musculus [2]
  Blood glucose: 83%

## Cn1cc[n+](C(C(=O)c2ccccc2)c2ccccc2)c1.[Cl-] (stereo not drawn)
Mus musculus [1]
  Blood glucose: 94%
Mus musculus [2]
  Blood glucose: 83%

## Cc1ccc(S(=O)(=O)[O-])cc1.Cn1cc[n+](CC(=O)c2cccc(O)c2)c1
Mus musculus [1]
  Blood glucose: 93%
Mus musculus [2]
  Blood glucose: 87%

## Cn1cc[n+](CC(=O)c2ccc(C(N)=O)cc2)c1.[Br-]
Mus musculus [1]
  Blood glucose: 100%
Mus musculus [2]
  Blood glucose: 95%

## Cn1cc[n+](CC(=O)c2cccc(C(F)(F)F)c2)c1.[I-]
Mus musculus [1]
  Blood glucose: 95%
Mus musculus [2]
  Blood glucose: 97%

## CCOc1ccc(C(=O)C[n+]2ccn(C)c2)cc1.[Br-]
Mus musculus [1]
  Blood glucose: 103%
Mus musculus [2]
  Blood glucose: 104%

## COc1cccc(C(=O)C[n+]2ccn(-c3ccccc3)c2)c1.[Br-]
Mus musculus [1]
  Blood glucose: 96%
Mus musculus [2]
  Blood glucose: 91%

## Br.O=C(Cn1ccnc1)c1ccccc1
Mus musculus [1]
  Blood glucose: 103%
Mus musculus [2]
  Blood glucose: 90%

## COc1ccc(C(=O)C[n+]2ccn(C)c2)cc1OC.[Br-]
Mus musculus [1]
  Blood glucose: 86%
Mus musculus [2]
  Blood glucose: 81%
